Paper PMC4444071 (ACS infectious diseases, 2015)
Where two headings read alike, the source gives them in different places.

Columns and labels:
HCV NS3h [1] = target: T1, HCV NS3h (Hepatitis C virus genotype 1b, UniProt Q9WMX2); settings: read-out: HCV DNA-helicase IC50; HCV NS3h DNA unwinding; ref Li et al.[36]; cited from earlier work
DENV NS3h [2] = target: T2, DENV NS3h (Dengue virus type 2, UniProt Q91H74); format: biochemical; settings: read-out: DENV ATPase IC50; DENV NS3h-catalyzed ATP hydrolysis; 100 μM ATP, poly(U) RNA, pH 7.5
T2 sequence (Q91H74 1646-2093 limits assumed): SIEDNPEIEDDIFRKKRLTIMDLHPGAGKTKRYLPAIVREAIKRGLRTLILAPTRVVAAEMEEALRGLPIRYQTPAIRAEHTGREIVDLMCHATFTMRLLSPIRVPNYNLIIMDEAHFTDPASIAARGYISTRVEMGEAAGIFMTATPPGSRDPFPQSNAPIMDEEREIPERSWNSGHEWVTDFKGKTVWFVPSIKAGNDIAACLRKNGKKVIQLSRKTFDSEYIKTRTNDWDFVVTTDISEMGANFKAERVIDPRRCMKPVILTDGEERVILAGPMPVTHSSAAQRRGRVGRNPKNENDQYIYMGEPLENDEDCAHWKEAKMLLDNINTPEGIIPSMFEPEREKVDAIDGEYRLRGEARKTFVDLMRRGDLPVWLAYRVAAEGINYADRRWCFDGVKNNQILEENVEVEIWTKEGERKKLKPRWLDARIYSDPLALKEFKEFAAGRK

HCV NS3h [3] = target: T1, HCV NS3h; assay: HCV NS3h-catalyzed ATP hydrolysis assay; format: biochemical; settings: read-out: HCV ATPase IC50
How it was run: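 HCV NS3h (4 nM) in 25 mM Tris pH 7.5, 1.25 mM MgCl2, 100 μM ATP, 15 μM poly(U) RNA (as nucleotide), 33 μg/mL BSA, 0.07% Tween 20, 0.3 mM DTT, 0.6% DMSO. Started with MgCl2; 30 min at 23 °C. Released phosphate read at 620 nm with Biomol Green. Scaled to 6.7 μM ATA (100%) and DMSO (0%). IC50 from variable-slope nonlinear fit.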

HCV NS3h [4] = target: T1, HCV NS3h; assay: HCV NS3h RNA unwinding assay; format: biochemical; settings: read-out: HCV RNA-helicase IC50, values without asterisk
DENV NS3h [5] = target: T2, DENV NS3h; format: biochemical; settings: for IC50: read-out: DENV RNA-helicase IC50, DENV NS3h RNA unwinding, 100 nM DENV helicase
[6] = test system: herpes simplex virus helicase; settings: read-out: helicase-catalyzed ATP hydrolysis IC50, cited from earlier work
[7] = test system: subgenomic DENV-2 replicon; assay: DENV subgenomic replicon assay
[8] = test system: West Nile virus (Kunjin subtype); assay: West Nile virus; format: cell-based; settings: 50 μM compound, BHK cells, 72 h

T1 sequence (Q9WMX2 1192-1657): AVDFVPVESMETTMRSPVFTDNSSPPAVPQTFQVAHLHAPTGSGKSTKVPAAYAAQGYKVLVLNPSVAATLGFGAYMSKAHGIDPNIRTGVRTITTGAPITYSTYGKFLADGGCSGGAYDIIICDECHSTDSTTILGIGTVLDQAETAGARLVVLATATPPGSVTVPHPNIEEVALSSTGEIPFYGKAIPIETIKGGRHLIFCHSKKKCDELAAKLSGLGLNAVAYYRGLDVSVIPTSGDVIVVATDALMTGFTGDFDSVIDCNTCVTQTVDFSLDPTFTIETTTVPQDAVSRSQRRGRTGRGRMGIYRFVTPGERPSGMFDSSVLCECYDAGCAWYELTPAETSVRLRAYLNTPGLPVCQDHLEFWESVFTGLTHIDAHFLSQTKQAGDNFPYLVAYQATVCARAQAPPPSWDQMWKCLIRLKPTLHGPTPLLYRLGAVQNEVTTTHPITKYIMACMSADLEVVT

Row | SMILES | IC50 (HCV NS3h [1]) | IC50 (DENV NS3h [2]) | IC50 (HCV NS3h [3]) | IC50 (HCV NS3h [4]) | IC50 (DENV NS3h [5]) | further results
1 | Cc1ccc2nc(-c3ccc4nc(-c5ccc(NC(=O)c6cc(F)cc(C(F)(F)F)c6)cc5)sc4c3)sc2c1S(=O)(=O)O [compound 23] | 28 ± 7 µM | 11 ± 5.7 µM | > 200 µM | 9.8 ± 3 µM |  | 
2 | Cc1ccc2nc(-c3ccc4nc(-c5ccc(NC(=O)c6cc(F)ccc6C(F)(F)F)cc5)sc4c3)sc2c1S(=O)(=O)O [compound 22] | 19 ± 15 µM | 7.2 ± 0.8 µM | 65 ± 10 µM |  |  | 
3 | Cc1ccc2nc(-c3ccc4nc(-c5ccc(NC(=O)c6ccc(C(F)(F)F)c(F)c6)cc5)sc4c3)sc2c1S(=O)(=O)O [compound 19] | 17 ± 7 µM | 3.5 ± 1.1 µM | 55 ± 42 µM | 5.4 ± 2 µM |  | 
4 | Cc1ccc2nc(-c3ccc4nc(-c5ccc(NC(=O)c6ccc(F)cc6)cc5)sc4c3)sc2c1S(=O)(=O)O [compound 3] | 5.2 ± 0.6 µM | 3 ± 0.4 µM | 32 ± 7 µM |  | 6.6 ± 0.9 µM | 
5 | Cc1ccc2nc(-c3ccc4nc(-c5ccc(NC(=O)c6ccc(Br)cc6)cc5)sc4c3)sc2c1S(=O)(=O)O [compound 11] | 5.2 ± 4 µM | 1.1 ± 0.1 µM | 21 ± 6 µM |  | 5 ± 1.2 µM | 
6 | Cc1ccc2nc(-c3ccc4nc(-c5ccc(NC(=O)c6cccc(C(F)(F)F)c6F)cc5)sc4c3)sc2c1S(=O)(=O)O [compound 18] | 9.2 ± 3 µM | 4.3 ± 0.3 µM | 42 ± 14 µM |  |  | 
7 | Cc1ccc2nc(-c3ccc4nc(-c5ccc(NC(=O)c6ccc(N)cc6)cc5)sc4c3)sc2c1S(=O)(=O)O [compound 2] | 10 ± 2.4 µM | 2.8 ± 0.6 µM | 58 ± 10 µM |  | 7.6 ± 1.6 µM | 
8 | Cc1cccc(C)c1N(CC(=O)Nc1ccc(-c2ncon2)cc1)C(=O)C1CCS(=O)(=O)CC1 [amenamevir] |  |  |  |  |  | IC50 ([6]; HSV helicase): 0.078 µM
9 | Cc1ccc2nc(-c3ccc4nc(-c5ccc(NC(=O)c6ccc(Cl)cc6)cc5)sc4c3)sc2c1S(=O)(=O)O [compound 6] | 3.4 ± 0.3 µM | 1.4 ± 0.2 µM | 53 ± 4 µM | 3.3 ± 1 µM | 5.6 ± 1.2 µM | 
10 | Cc1ccc2nc(-c3ccc4nc(-c5ccc(NC(=O)c6ccc7nc(-c8ccc(N)cc8)sc7c6)cc5)sc4c3)sc2c1S(=O)(=O)O.N [compound 24] |  | 0.5 ± 0.1 µM |  | 2 ± 0.7 µM | 1.5 ± 0.2 µM | TI (CC50/replicon EC50) ([7]; BHK cell viability CC50 / replicon EC50): 17; inhibition of DENV replicon (in words) ([7]; concentration-response): reduced replication of a subgenomic DENV replicon in cells in a concentration-dependent manner; inhibition of replicon content in concentration-response assays ([7]; eight-point two-fold dilution series starting at 100 μM): more than 90%; EC50 ([7]; read-out: replicon EC50, BHK cell DENV replicon content, 72 h): 7.1 ± 3 µM
11 | Cc1ccc2nc(-c3ccc4nc(-c5ccc(NC(=O)c6cc(C(F)(F)F)cc(C(F)(F)F)c6)cc5)sc4c3)sc2c1S(=O)(=O)O.N [compound 20] |  | 63 ± 20 µM | > 200 µM |  | 7.7 ± 1.8 µM | times less compound needed to inhibit RNA unwinding than ATP hydrolysis (DENV NS3h [5]; DENV NS3h, unwinding vs ATPase): about 8 times
12 | Cc1ccc2nc(-c3ccc4nc(-c5ccc(NC(=O)c6cccc(C(F)(F)F)c6)cc5)sc4c3)sc2c1S(=O)(=O)O [compound 16] | 20 ± 12 µM | 9.7 ± 3.1 µM | > 200 µM | 22.4 ± 8 µM |  | 
13 | Cc1ccc2nc(-c3ccc4nc(-c5ccc(NC(=O)c6ccccc6C(F)(F)F)cc5)sc4c3)sc2c1S(=O)(=O)O [compound 15] | 14 ± 1 µM | 5.4 ± 0.8 µM | 71 ± 23 µM | 22.8 ± 5 µM |  | 
14 | COc1ccc(C(=O)Nc2ccc(-c3nc4ccc(-c5nc6ccc(C)c(S(=O)(=O)O)c6s5)cc4s3)cc2)cc1 [compound 4] | 10 ± 2.6 µM | 3 ± 0.5 µM | 115 ± 14 µM |  |  | 
15 | Cc1ccc(C(=O)Nc2ccc(-c3nc4ccc(-c5nc6ccc(C)c(S(=O)(=O)O)c6s5)cc4s3)cc2)cc1 [compound 7] | 3.3 ± 0.3 µM | 1.1 ± 0.2 µM | 61 ± 1 µM | 3.9 ± 1 µM | 4.3 ± 1.9 µM | 
16 | Cc1ccc2nc(-c3ccc4nc(-c5ccc(NC(=O)c6cccc(Cl)c6)cc5)sc4c3)sc2c1S(=O)(=O)O [compound 13] | 2.6 ± 1 µM | 4 ± 0.8 µM | 24 ± 5 µM | 5.9 ± 2 µM | 5.1 ± 0.9 µM | 
17 | Cc1ccc2nc(-c3ccc4nc(-c5ccc(NC(=O)c6c(F)cccc6C(F)(F)F)cc5)sc4c3)sc2c1S(=O)(=O)O [compound 17] | 17 ± 6 µM |  | 93 ± 16 µM | 32.5 ± 7 µM |  | 
18 | Cc1ccc2nc(-c3ccc4nc(-c5ccc(NC(=O)c6ccc(C(F)(F)F)cc6)cc5)sc4c3)sc2c1S(=O)(=O)O [compound 8] | 1.8 ± 0.4 µM | 1.2 ± 0.2 µM | 111 ± 60 µM | 2.8 ± 2 µM | 5.2 ± 0.6 µM | 
19 | Cc1ccc2nc(-c3ccc4nc(-c5ccc(NC(=O)c6ccc(NC(=O)OCC7c8ccccc8-c8ccccc87)cc6)cc5)sc4c3)sc2c1S(=O)(=O)O [compound 12] | 5.4 ± 1 µM | 1.3 ± 0.3 µM | 39 ± 31 µM | 2.8 ± 1 µM | 3.5 ± 1.7 µM | 
20 | Cc1nc(N(C)C(=O)Cc2ccc(-c3ccccn3)cc2)sc1S(N)(=O)=O [BAY 57-1293] |  |  |  |  |  | IC50 ([6]; purified HSV helicase): 0.03 µM
21 | Cc1ccc2nc(-c3ccc4nc(-c5ccc(NC(=O)c6ccc(C(C)(C)C)cc6)cc5)sc4c3)sc2c1S(=O)(=O)O [compound 9] | 8.2 ± 1 µM | 4 ± 0.5 µM | > 200 µM |  | 10 ± 3.4 µM | 
22 | Cc1ccc2nc(-c3ccc4nc(-c5ccc(NC(=O)c6ccc(N(C)C)cc6)cc5)sc4c3)sc2c1S(=O)(=O)O [compound 10] | 11 ± 6.7 µM | 3.4 ± 0.3 µM | > 200 µM | 8.6 ± 2 µM |  | 
23 | Cc1ccc2nc(-c3ccc4nc(-c5ccc(NC(=O)c6ccc(Cl)c(Cl)c6)cc5)sc4c3)sc2c1S(=O)(=O)O [compound 14] | 3.7 ± 1 µM | 2.7 ± 0.2 µM | 53 ± 3 µM |  | 3.6 ± 0.9 µM | 
24 | COC(=O)c1ccc(C(=O)Nc2ccc(-c3nc4ccc(-c5nc6ccc(C)c(S(=O)(=O)O)c6s5)cc4s3)cc2)cc1.N [compound 5] | 9.7 ± 4.6 µM | 0.4 ± 0.1 µM | > 200 µM |  | 7.9 ± 2.5 µM | times more compound needed to inhibit RNA unwinding than ATP hydrolysis (DENV NS3h [5]; DENV NS3h, unwinding vs ATPase): About 20 times
25 | Cc1ccc2nc(-c3ccc4nc(-c5ccc(NC(=O)c6cc(C(F)(F)F)ccc6F)cc5)sc4c3)sc2c1S(=O)(=O)O [compound 21] | 6.4 ± 2 µM | 3.8 ± 0.2 µM | 16 ± 2 µM | 7.5 ± 2 µM | 5.4 ± 1.3 µM | 
26 | Cc1ccc2nc(-c3ccc4nc(-c5ccc(NC(=O)c6ccccc6)cc5)sc4c3)sc2c1S(=O)(=O)O [compound 1] | 11 ± 1.5 µM | 5.3 ± 1.2 µM | 69 ± 6 µM | 8.5 ± 2 µM |  | 
27 | Cc1cc(N2C(=O)C(O)=C(C(=O)c3ccc(C)o3)C2c2cc(Cl)cc(Cl)c2)no1 (stereo not drawn) [compound 25] |  |  |  |  |  | effect on West Nile virus plaque-forming units (in words) [8]: lowering plaque-forming units (pfu) to the greatest extent
